# Hits are enriched below; roughly 4.2% of the tested compounds scored in any of these assays.
# WT yeast gro inh: growth inhibition of WT yeast, mitochondrial fusion screen; inhibition, % at 10 µM; 190,000 tested, 2.1% active; mitochondrial fusion phenotypic screen, WT strain; AID 1362; in the data active = inhibition above about 58%; tested in S. cerevisiae
# Cl transport mod: modulators of human KCC2 chloride dependent transport. Q9H2X9. KCC2 cells, thallium flux FluoZin-2 fluorescence. B-score of Tl+ flux slope (higher = more flux/activation; lower = inhibition) at 10 µM. 190,000 tested, 2.2% active. AID 1456;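 active = thallium flux slope and its plate-corrected score both differing from the plate sample mean at a set confidence after two filtering rounds, in either direction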;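 note: slope of fluorescence scaled to starting intensity during 10 to 20 s after thallium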
# Ins promoter up: MIN6 insulin promoter up-regulation; MIN6 insulin promoter-GFP reporter, high-content imaging; active compounds read high; z-score at 5 µM; 190,000 tested, 0.3% active; AID 1625;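 active = z-score above 3 at 5 µM with at least 500 cells counted in the well; inconclusive = wells under 500 cells, flagged as cytotoxic or low count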
# Autophagy mod: alters autophagy in cells | MEF GFP-LC3 puncta imaging; test concentration mostly 10 µM | calls only at 10 µM (by protocol) | 190,000 tested, 0.98% active | AID 463193;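 active = percentage of spot-positive cells more than 3 SD above its plate mean, without a fluorescence outlier flag or 80% toxicity; inconclusive = no clear call, values can overlap the other calls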
# SKKanGAS inh: inhibitors of SKKanGAS S. pyogenes growth in kanamycin (SK-promoter or general growth effect). BacTiter-Glo, 6 h. inhibition, % at 7.5 µM. 300,000 tested, 1.3% active. AID 1662;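 active = mean replicate score, as percent of positive control median, at least 50; inconclusive = mean below 50 but one replicate at or above 50; inactive = mean and every replicate below 50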;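 note: strain carries kanamycin resistance gene driven by streptokinase promoter and grows in 40 µg/ml kanamycin; loss of luminescence reflects streptokinase promoter inhibition or plain growth inhibition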
# Rad51 HR inh: Rad51 (human) homologous recombination inhibition | Q06609 | hRad51 DNA strand exchange, fluorescence dequenching | inhibition, % at 10 µM | 200,000 tested, 0.085% active | AID 1385;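 active = inhibition above 40% at the single screening dose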
# Target sequence (Q06609 whole entry, looked up): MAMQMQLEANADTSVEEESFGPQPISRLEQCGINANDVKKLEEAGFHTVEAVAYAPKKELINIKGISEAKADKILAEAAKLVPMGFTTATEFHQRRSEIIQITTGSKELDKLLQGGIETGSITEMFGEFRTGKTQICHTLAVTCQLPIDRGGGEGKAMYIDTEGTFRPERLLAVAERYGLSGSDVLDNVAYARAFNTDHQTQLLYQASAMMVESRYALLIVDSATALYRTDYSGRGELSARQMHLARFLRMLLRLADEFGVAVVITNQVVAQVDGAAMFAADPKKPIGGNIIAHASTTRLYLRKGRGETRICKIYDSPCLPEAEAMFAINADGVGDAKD
#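 Test system – preformed human Rad51 ssDNA filaments · Reagent – Donor/quencher-labelled 47-bp dsDNA substrate · Incubation – 37 °C 15-min filament assembly, 30-min compound preincubation, 15-min exchange · Signal – FRET fluorescence dequenching, excitation 485 nm, emission 520 nm · Read-out – percent inhibition from fluorescence, normalised to plate control and blank means · Benchmarks – plate control and blank wells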
# KCC2 secondary: confirmation of human KCC2 transport modulators | shares compounds with Cl transport mod | HEK293-KCC2, thallium flux, FluoZin2 fluorescence; active compounds read high | normalised thallium flux (F/F0 slope) at 10 µM | 3,700 tested, 15% active;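 active = thallium flux slope above the same plate's solvent-only control mean plus 3 SD; inconclusive = the two replicate wells disagree; inactive = no significant difference from solvent-only control wells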
# KCC2 bumet counter: thallium flux despite bumetanide block in KCC2 cells, secondary assay 3 | AID 1714 | shares compounds with Cl transport mod | normalized thallium flux at 10 µM | HEK293-KCC2 + bumetanide/ouabain, thallium flux FluoZin2; active compounds read high | 3,700 tested, 49% active;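 active = thallium entry rate above the same plate's blocked-transporter control wells by more than 3 SD; inconclusive = the two repeat wells disagree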;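 note: raw slope of fluorescence over initial fluorescence between 10 and 20 s after thallium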
# KCC2 secondary2: KCC2 (human) modulation, second secondary assay | shares compounds with Cl transport mod | HEK293-KCC2, thallium flux FluoZin2 fluorescence; actives lie on both sides; F/F0 rise rate, 10–20 s post-thallium | normalized thallium flux at 10 µM | 3,700 tested, 23% active | AID 1715;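 active = thallium flux slope more than 3 SD above or below the plate's solvent-only control mean, mostly below; inconclusive = the two repeat wells disagreed; inactive = no significant shift from solvent-only controls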
# HEK293 Tl flux: parental HEK flux effect, counter-screen; HEK293 parental cells, thallium flux FluoZin2, ouabain; baseline-ratio fluorescence slope, 10–20 s after thallium; 3,700 tested, 46% active; thallium flux rate (normalised fluorescence) at 10 µM; shares compounds with Cl transport mod; AID 1716;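 active = thallium flux rate significantly above the same plate's solvent-only control wells, beyond their mean plus 3 SD; inconclusive = the two replicate wells gave conflicting results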
# KCC2 ouabain: confirmation of human KCC2 modulators with ouabain; shares compounds with Cl transport mod; HEK293-KCC2, thallium flux FluoZin2 fluorescence; bidirectional: low = inhibitor, high = activator; raw Tl+ flux slope (below DMSO = inhibition, above = activation) at 10 µM; 3,700 tested, 48% active; AID 1717;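 active = thallium flux slope beyond 3 SD from same-plate DMSO control mean in most replicates, usually higher, sometimes lower; inconclusive = repeat tests gave conflicting results; inactive = no significant difference from controls in most replicates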;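 note: slope of initial-normalized fluorescence between seconds 10 and 20 after thallium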
# HEK293 Tl flux2: counter-screen for KCC2 modulators: effect in parental HEK293 cells; thallium flux slope at 10 µM; thallium flux FluoZin-2 fluorescence slope; 3,700 tested, 33% active; AID 1718; shares compounds with Cl transport mod;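 active = thallium flux slope above the same plate's solvent-control mean plus 3 SD in both duplicate wells; inconclusive = duplicate wells that disagreed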;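 note: run without ouabain in cells lacking the KCC2 cotransporter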
# Numbers stand for hits; 0 = inactive; ? = inconclusive; - = not tested or not shown; + = active, no number.
SMILES,WT yeast gro inh,Cl transport mod,Ins promoter up,Autophagy mod,SKKanGAS inh,Rad51 HR inh,KCC2 secondary,KCC2 bumet counter,KCC2 secondary2,HEK293 Tl flux,KCC2 ouabain,HEK293 Tl flux2
Cc1c(Cl)cccc1N=c1c([N+](=O)[O-])nn(-c2ccccc2)n1O,0,6.02,-,+,0,0,0,0,0,0,0,0
CC(C)c1ccc(NC(=O)CSc2nc3ccsc3c(=O)n2CCC(=O)O)cc1,-,-,-,-,0,-,-,-,-,-,-,-
CCOC(=O)C1CCN(C(=O)c2cc3c(ccc4ccccc43)o2)CC1,-,-,-,-,0,-,-,-,-,-,-,-
O=C(c1cccs1)N1CCC(c2nc3c(nnn3Cc3c(Cl)cccc3Cl)c(=O)[nH]2)CC1,-,-,-,-,0,-,-,-,-,-,-,-
CC(C)Cn1c(SCC(=O)NC(=O)Nc2ccc3c(c2)OCCO3)nc2ccccc2c1=O,0,17,0,0,0,0,0.014,0.044,0,?,0.039,?
COc1ccc(C2CCCN2C(=O)Nc2ccc(Cl)cc2)cc1OC (centres undefined),0,-3.3,0,+,0,0,0,0,0,0,?,0
O=C(Nc1nnc(C(F)(F)F)s1)C1COc2ccccc2O1 (centres undefined),0,-3.8,0,0,0,0,0,0,0,0,0,0
COc1ccc(C(c2nnnn2C(C)(C)C)N2CCN(c3nc4ccccc4s3)CC2)cc1 (centres undefined),0,0,0,0,0,0,-,-,-,-,-,-
CCn1c(=O)c([N+](=O)[O-])c(N2CCN(Cc3ccc4c(c3)OCO4)CC2)c2ccccc21,-,0,0,-,0,0,-,-,-,-,-,-
COc1ccc(-c2cn[nH]c2-c2ccc(OCC(=O)NN)cc2O)cc1,-,-,-,-,0,-,-,-,-,-,-,-
CC(C)CC(NS(=O)(=O)c1cccc(C(=O)O)c1)C(=O)O (centres undefined),0,0,0,0,0,0,-,-,-,-,-,-
O=C(Nc1nc(-c2ccccn2)cs1)c1ccc(Cl)s1,0,37,0,0,102,0,0,0.06,0.06,0.06,0.054,0.063
N/C(=N\OC(=O)COc1ccccc1)c1cccnc1,-,-,-,-,0,-,-,-,-,-,-,-
CN(C)c1ccc(/C=C/c2ccc3c4ccccc4ccc3[n+]2-c2ccccc2)cc1,0,-3.2,?,+,-,51,0,0,0.024,?,0.014,0
C(=N\Nc1nc(Nc2ccccc2)nc(Nc2ccccc2)n1)/c1ccncc1,0,0,0,0,0,-,-,-,-,-,-,-
COc1cccc(N2C(=O)C3CCCN3C2=S)c1 (centres undefined),-,-,-,-,0,-,-,-,-,-,-,-
COc1cc(/C=C2\SC(=S)N(NS(=O)(=O)c3ccc(C)cc3)C2=O)ccc1O,-,-4.9,0,-,0,0,0,-0.0052,0.018,0.0044,0.0057,?
CCOc1ccccc1-c1nc(CN2CCN(C(=O)c3ccco3)CC2)c(C)o1,-,-,-,-,0,-,-,-,-,-,-,-
COc1ccc(Cl)cc1C(=O)NNC(=S)NC(=O)c1cc(-c2ccccc2)nc2ccccc12,0,4.8,0,0,80,-,0,0.0087,0,0.012,0,0
O=C(O)c1ccc(NS(=O)(=O)c2cccc(C(=O)Nc3cccc(C(=O)O)c3)c2)cc1,-,-,-,-,0,-,-,-,-,-,-,-
O=C(c1ccc(NC(=S)NCc2ccco2)cc1)N1CCCCC1,0,0,0,0,0,0,-,-,-,-,-,-
CNC(=S)NNC(=O)c1ccc2c(c1)OCO2,0,0,0,0,0,0,-,-,-,-,-,-
O=C(CSc1nnc(-c2ccc(F)cc2)o1)N1CCN(C(=O)c2ccco2)CC1,0,-4.4,0,0,0,0,0,0,0.03,0,0.018,0
CC(C)c1c(C(=O)N/N=C/c2ccc(OCc3ccccc3)cc2)nnn1-c1nonc1N,-,-,-,-,0,-,-,-,-,-,-,-
CCOC(=O)c1ccc(NC(=O)CSc2nc(C)cc(=O)[nH]2)cc1,0,-,0,0,0,0,0,0,0,0,0,0
SMILES,WT yeast gro inh,Cl transport mod,Ins promoter up,Autophagy mod,SKKanGAS inh,Rad51 HR inh,KCC2 secondary,KCC2 bumet counter,KCC2 secondary2,HEK293 Tl flux,KCC2 ouabain,HEK293 Tl flux2
O=C(N/N=C/c1ccc(N2CCOCC2)s1)c1ccccc1Cl,-,0,0,0,0,0,-,-,-,-,-,-
Cc1scc(C(=O)N/N=C/c2ccc(Cl)s2)c1C,0,39,0,0,0,0,?,0.053,0.043,0.078,0.086,0.024
COc1ccc(S(=O)(=O)N2CCC(C(=O)NCCN3CCOCC3)CC2)cc1,-,-,-,-,0,-,-,-,-,-,-,-
CCC(Oc1ccc(F)cc1)C(=O)N1CCCCCCC1 (centres undefined),-,-,-,-,0,-,-,-,-,-,-,-
O=C(NC(=S)Nc1nc(-c2cccc([N+](=O)[O-])c2)cs1)c1ccccc1Cl,0,4.8,0,0,0,0,0,0.0079,0,0.012,0.024,0.014
COc1cc(C(=O)NCCc2cn3ccc(C)cc3n2)cc(OC)c1OC,0,-3.41,0,0,0,0,?,?,0,0,0,0
Cn1c(=O)c2c(nc(CN3CCN(C(c4ccccc4)c4ccccc4)CC3)n2CC(N)=O)n(C)c1=O,0,-2.6,-,0,0,0,0,0,0,0,0,?
O=c1[nH]c(CSc2nc(-c3ccccc3)cs2)nc2ccccc12,0,0,0,0,0,0,-,-,-,-,-,-
COC(=O)C1=C(C(=O)OC)[C@@H]2N(Cc3ccccc3)c3ccccc3[C@@]23C[C@@H](C(=O)OC)N(C(C)=O)C3=N1,-,-1.13,0,-,0,0,0,0,0,0,0,0
Cc1ccc(C(=O)OCC(=O)c2ccccc2)cc1,-,-,-,-,0,-,-,-,-,-,-,-
COc1ccc(NC(=O)c2cccnc2N2CCCC2)cc1,0,-,0,0,-,0,?,0,0,0,0,0
O=C(O)CCc1cc(I)c(Oc2ccc(O)c(I)c2)c(I)c1,-,-4.1,0,-,97,-,0,?,0.025,0,?,0
CSC1=NS(=O)(=O)c2c(C)nn(C)c2S1,-,-4.03,0,-,0,0,0,0,0,?,0,?
CCCN(CCC)CCCNC(=S)Nc1ccc2nc(N3CCCC3)cc(C)c2c1,0,0,0,0,0,0,-,-,-,-,-,-
CC1Cc2nc(SCC(=O)N3CCN(c4ccccc4)CC3)n(CCc3ccccc3)c(=O)c2S1 (centres undefined),0,0,0,-,0,0,-,-,-,-,-,-
CCN(c1cccc(C)c1)S(=O)(=O)c1cccc2nsnc12,0,3.9,0,0,0,-,0,?,0.027,0.0059,0.015,0.009

# Compound activity (PubChem)
